An excerpt weighted towards active compounds, which were near 2% of everything screened.
ARNT-TACC3 inh: disrupts binding between human ARNT and TACC3; Q9Y6A5; inhibition, % at 9.99 µM; 0.66% of 390,000 active; AID 623870; AlphaScreen His-ARNT PAS-B/GST-TACC3 binding, luminescence; TACC3 fragment carries E629A point mutation;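 active = mean inhibition of replicates at least 50% and at least half of replicates each reaching 50%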
XiGFP reactiv: X-chromosome reactivation activator; XiGFP mouse fibroblasts, % GFP-positive cells imaging, 3 d; cells co-treated with 5-aza-dC sensitizer; scaled so ellipticine positive control = 100%; activation, % at 7.58 µM; 0.055% of 360,000 active; AID 743238;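 active = mean normalized replicate activation at least 10% and every replicate at or above 10%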
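System: XiGFP fibroblasts, SV40-immortalized. Medium: DMEM plus 5-aza-dC sensitizer. Doses: single point. Timing: 3 d treatment, 15 min room-temperature fixation. Control set: ellipticine 6 µM.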
NSD2 inh: inhibitors of human histone methyltransferase NSD2; AID 743445; inhibition, % at 12.5 µM; 0.54% of 310,000 active; NSD2 peptide methylation, AlphaScreen, 120 min; in the data active = inhibition above about 50%
Target sequence (O96028 whole entry, looked up): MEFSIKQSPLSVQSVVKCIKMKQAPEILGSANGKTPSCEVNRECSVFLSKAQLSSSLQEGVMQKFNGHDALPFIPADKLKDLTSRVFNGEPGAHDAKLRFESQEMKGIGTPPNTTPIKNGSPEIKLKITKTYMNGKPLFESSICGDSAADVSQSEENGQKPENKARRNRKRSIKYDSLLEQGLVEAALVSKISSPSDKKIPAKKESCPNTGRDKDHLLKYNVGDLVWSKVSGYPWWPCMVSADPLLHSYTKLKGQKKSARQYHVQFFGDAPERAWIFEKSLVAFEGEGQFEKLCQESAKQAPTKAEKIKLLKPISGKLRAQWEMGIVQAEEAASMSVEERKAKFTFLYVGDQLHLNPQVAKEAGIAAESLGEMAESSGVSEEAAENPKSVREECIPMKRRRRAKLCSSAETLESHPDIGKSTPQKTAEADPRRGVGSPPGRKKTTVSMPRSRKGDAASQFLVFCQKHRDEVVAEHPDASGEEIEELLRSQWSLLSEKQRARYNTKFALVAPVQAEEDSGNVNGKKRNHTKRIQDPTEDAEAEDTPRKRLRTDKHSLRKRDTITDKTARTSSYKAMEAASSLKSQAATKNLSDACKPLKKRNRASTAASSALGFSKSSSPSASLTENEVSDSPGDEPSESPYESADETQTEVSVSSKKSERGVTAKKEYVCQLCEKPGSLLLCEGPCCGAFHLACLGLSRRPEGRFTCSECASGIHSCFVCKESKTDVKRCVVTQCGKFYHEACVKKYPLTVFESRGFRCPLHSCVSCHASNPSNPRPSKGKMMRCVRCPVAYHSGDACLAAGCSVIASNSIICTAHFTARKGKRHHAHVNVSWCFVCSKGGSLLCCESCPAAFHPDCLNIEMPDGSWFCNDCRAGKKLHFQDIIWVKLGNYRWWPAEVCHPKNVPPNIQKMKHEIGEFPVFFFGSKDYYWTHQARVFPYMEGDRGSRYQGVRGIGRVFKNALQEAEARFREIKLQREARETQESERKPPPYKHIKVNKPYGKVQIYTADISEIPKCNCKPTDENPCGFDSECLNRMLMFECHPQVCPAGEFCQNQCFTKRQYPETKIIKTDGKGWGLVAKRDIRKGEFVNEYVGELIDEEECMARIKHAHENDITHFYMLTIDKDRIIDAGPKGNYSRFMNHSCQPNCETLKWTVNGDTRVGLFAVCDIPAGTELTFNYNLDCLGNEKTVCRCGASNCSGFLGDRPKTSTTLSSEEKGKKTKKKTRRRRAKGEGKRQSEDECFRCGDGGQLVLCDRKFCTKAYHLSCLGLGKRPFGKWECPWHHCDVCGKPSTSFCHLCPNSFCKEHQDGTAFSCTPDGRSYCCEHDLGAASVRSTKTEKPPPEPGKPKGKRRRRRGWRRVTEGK
SR-BI HDL uptake: inhibitors of mouse SR-BI mediated HDL lipid uptake; ldlA[mSR-BI] CHO cells, DiI-HDL uptake fluorescence, 3 h; inhibition, % at 12.5 µM; 0.96% of 320,000 active; Q61009; AID 488896;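 active = mean replicate inhibition of at least 70% and a set share of replicates each scoring 70 or more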
SR-BI uptake up: enhances SR-BI lipid uptake from DiI-HDL. 0.096% of 320,000 active. AID 504775. CHO ldlA[mSR-BI] cells, DiI-HDL uptake fluorescence, 3 h; 100 = double the neutral-control signal. activation, % at 12.5 µM;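 active = mean replicate activation of at least 60% and every replicate at or above 60%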
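material = CHO ldlA[mSR-BI] cells | medium = Ham's F12 with 0.5% BSA, HEPES 25 mM, pH 7.4 | reagent = fluorescent DiI-HDL, 10 µg/mL final | compound dosing = single-point compound dose | incubation = 3 h, 37 °C | measured by = bottom-read fluorescence, 550/595 nm | measure = HDL uptake via cellular fluorescence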
HGIII-sPLA2 inh: Blocks human group III sPLA2 activity | QFRET BODIPY PC-A2 liposome hydrolysis, fluorescence | inhibition, % at 12.2 µM | 0.56% of 370,000 active;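 active = inhibition above mean plus 3 SD of compounds lying within the high and low control bounds, cut at about 19% in these data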
A number is an active result.

`COc1ccccc1-c1nnc(SC(C(=O)c2c[nH]c3ccccc23)c2ccccc2)n1C` (centres undefined) gave ARNT-TACC3 inh inactive, XiGFP reactiv inactive, NSD2 inh inactive, SR-BI HDL uptake inactive, SR-BI uptake up inactive and HGIII-sPLA2 inh inactive.
Screening COc1cc(/C=N/NC(=O)c2cccc([N+](=O)[O-])c2)ccc1OCc1ccccc1 returned ARNT-TACC3 inh inactive, NSD2 inh inactive, SR-BI HDL uptake 89, SR-BI uptake up inactive and HGIII-sPLA2 inh inactive.
`Oc1ccc(CNc2ccccc2)c2cccnc12` gave ARNT-TACC3 inh 48, SR-BI HDL uptake inactive and SR-BI uptake up inactive.
For CCc1ccc(OCc2cccc(C(=O)N/N=C\c3cnn(C)c3C)c2)cc1 the results were ARNT-TACC3 inh inactive, XiGFP reactiv inactive, NSD2 inh inactive, SR-BI HDL uptake 92, SR-BI uptake up inactive and HGIII-sPLA2 inh inactive.
For Cc1noc(C)c1S(=O)(=O)Nc1ccc2c(c1)CC(=O)N([C@@H](C)CO)C[C@H](C)[C@@H](CN(C)S(=O)(=O)c1ccc(Cl)cc1)O2 the results were XiGFP reactiv inactive.
COCc1cc(C)nc(OCC(=O)N/N=C/c2ccccc2O)c1C#N was read as ARNT-TACC3 inh 81, XiGFP reactiv inactive, NSD2 inh inactive, SR-BI HDL uptake inactive, SR-BI uptake up inactive and HGIII-sPLA2 inh inactive.
`Cc1ccccc1OCC(=O)N/N=C/c1cccc2cccnc12` gave ARNT-TACC3 inh 65, XiGFP reactiv inactive, NSD2 inh inactive, SR-BI HDL uptake inactive, SR-BI uptake up inactive and HGIII-sPLA2 inh inactive.
Cc1c(Cl)cccc1NC(=O)c1ncn[nH]1 was read as ARNT-TACC3 inh 73, XiGFP reactiv inactive, NSD2 inh inactive and HGIII-sPLA2 inh inactive.
`O=C(Nc1nnc(-c2ccccn2)o1)c1ccc(Br)cc1` gave ARNT-TACC3 inh inactive, XiGFP reactiv inactive, NSD2 inh inactive, SR-BI HDL uptake inactive, SR-BI uptake up inactive and HGIII-sPLA2 inh inactive.
`N#Cc1nc(-c2ccc(OCc3ccccc3)cc2)oc1N1CCOCC1` gave ARNT-TACC3 inh inactive, NSD2 inh inactive, SR-BI HDL uptake 71, SR-BI uptake up inactive and HGIII-sPLA2 inh inactive.
COc1ccc(C(=O)Nc2cccc(/C(C)=N/NC(=O)c3ccc([N+](=O)[O-])c(C)c3)c2)cc1OC was read as ARNT-TACC3 inh inactive, NSD2 inh inactive, SR-BI HDL uptake 86, SR-BI uptake up inactive and HGIII-sPLA2 inh inactive.
For COCc1c(C#N)c(NCc2cc(OC)c(OC)c(OC)c2)nc(C)c1[N+](=O)[O-] the results were ARNT-TACC3 inh inactive, XiGFP reactiv inactive, NSD2 inh inactive, SR-BI HDL uptake inconclusive, SR-BI uptake up inactive and HGIII-sPLA2 inh inactive.
CC1=NN(c2nc(-c3ccc(C)cc3)cs2)C(=O)C1N=Nc1ccc(C(N)=O)cc1 (centres undefined) was read as ARNT-TACC3 inh inactive, XiGFP reactiv inactive, NSD2 inh inactive, SR-BI HDL uptake 81, SR-BI uptake up inactive and HGIII-sPLA2 inh inactive.
For COc1cc(N2CCCC2)c(OC)cc1/C=C1/NC(=S)NC1=O the results were ARNT-TACC3 inh inactive, XiGFP reactiv 71, NSD2 inh inactive, SR-BI HDL uptake inactive, SR-BI uptake up inactive and HGIII-sPLA2 inh inactive.
CCOC(=O)/C(=N\Nc1ncnc2ccccc12)c1ccc(OC)cc1 was read as ARNT-TACC3 inh inactive, XiGFP reactiv inactive, SR-BI HDL uptake inactive, SR-BI uptake up inactive and HGIII-sPLA2 inh inactive.
CC12CC(NC(=O)N1c1cccc(C(=O)Nc3ncn[nH]3)c1)c1ccccc1O2 (centres undefined) was read as ARNT-TACC3 inh 21, NSD2 inh inactive, SR-BI HDL uptake inactive, SR-BI uptake up inactive and HGIII-sPLA2 inh inactive.
`CCC(=O)N(C)C[C@H]1Oc2cc(C#CC3CCCCC3)ccc2S(=O)(=O)N([C@H](C)CO)C[C@@H]1C` gave ARNT-TACC3 inh inactive and XiGFP reactiv inactive.
CCCNC(=O)C[C@H]1CC[C@@H]2[C@H](COC[C@H](O)CN2C(=O)Nc2c(C)noc2C)O1 was read as ARNT-TACC3 inh inactive and XiGFP reactiv inactive.
O=C(COc1ccc(F)cc1)N/N=C/c1cccc2cccnc12 was read as ARNT-TACC3 inh 95, XiGFP reactiv inactive, NSD2 inh inactive, SR-BI HDL uptake inactive, SR-BI uptake up inactive and HGIII-sPLA2 inh inactive.
`COc1ccc([N+](=O)[O-])cc1N(CC(=O)NC(C(C)C)C(C)C)S(C)(=O)=O` gave ARNT-TACC3 inh inactive, XiGFP reactiv inactive, NSD2 inh inactive, SR-BI HDL uptake inactive, SR-BI uptake up inactive and HGIII-sPLA2 inh inactive.
O=C(N/N=C/C=C/c1ccccc1)c1cnccn1 was read as ARNT-TACC3 inh inactive, NSD2 inh inactive, SR-BI HDL uptake inactive, SR-BI uptake up 240 and HGIII-sPLA2 inh inactive.
For CCOC(=O)c1ccc(-c2c(C)cc3oc(=O)cc(-c4ccccc4)c3c2C)cc1 the results were ARNT-TACC3 inh inactive, XiGFP reactiv inactive, SR-BI HDL uptake 73, SR-BI uptake up inactive and HGIII-sPLA2 inh inactive.
Screening COc1cccc(-c2c(-c3cc(OC)cc(OC)c3)n(C)c3ccc(-c4ccc5[nH]ccc5c4)cc23)c1 returned ARNT-TACC3 inh inactive, XiGFP reactiv inactive, SR-BI HDL uptake inactive, SR-BI uptake up inactive and HGIII-sPLA2 inh inactive.
O=C1CSC(=S)N1N=Cc1ccc(Cl)cc1Cl was read as ARNT-TACC3 inh inactive, XiGFP reactiv inactive, NSD2 inh inactive, SR-BI HDL uptake inactive, SR-BI uptake up inactive and HGIII-sPLA2 inh inactive.
Screening O=C(NC(=S)Nc1cccc(O)c1)c1cncc(Br)c1 returned ARNT-TACC3 inh inactive, XiGFP reactiv inactive, NSD2 inh inactive and HGIII-sPLA2 inh inactive.
`O=C(Nc1ccc(-c2ccccc2)cc1)c1ccc2c(c1)S(=O)(=O)c1ccccc1C2=O` gave XiGFP reactiv inactive, SR-BI HDL uptake 84.3, SR-BI uptake up inactive and HGIII-sPLA2 inh inactive.
CCOC(=O)N1CCC(=NNc2ncc(C(F)(F)F)cc2Cl)CC1 was read as ARNT-TACC3 inh inactive, XiGFP reactiv inactive, NSD2 inh inactive, SR-BI HDL uptake inactive, SR-BI uptake up inactive and HGIII-sPLA2 inh inactive.
For COc1ccc2c(c1OC)c(=O)n1c3ccc(OC(C)C(=O)NCCN4CCOCC4)cc3c3ccnc2c31 (centres undefined) the results were ARNT-TACC3 inh inactive, SR-BI HDL uptake inactive, SR-BI uptake up inactive and HGIII-sPLA2 inh inactive.
COc1ccc(-c2sc(NC(C)=O)nc2-c2ccccc2)cc1 was read as ARNT-TACC3 inh inactive, XiGFP reactiv inactive, NSD2 inh inactive, SR-BI HDL uptake 80, SR-BI uptake up inactive and HGIII-sPLA2 inh inactive.
